SMILES strings stand for the structures.

For the assay, the system named is Murine hepatitis virus. Briefly: Dose required to inhibit the growth of mouse hepatitis virus (MHV) in infected mouse astrocytoma (DBT) cells using plaque assay. The class given is functional. Put shortly: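 DBT monolayers infected with MHV at MOI 1 to 5, adsorbed 1 h at room temperature, then given MEM with 5% FCS plus compound (final 0.97 to 3030 μM, 0.15% DMSO) at 37 °C. Media harvested 18 h postinfection and titred by plaque assay on DBT cells (0.75% agarose overlay, 48 h, neutral red). Run in duplicate. % inhibition = (1 − T/C) × 100; TCID50 by probit analysis.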

As a reminder, the EC50 is the midpoint of the concentration-response curve. Low readings indicate greater potency, high ones weaker potency. As to `Cc1ccc(S(=O)(=O)O)cc1.N/C(=N\O)N/N=C/c1ccc2ccccc2n1`, the EC50 came to 39.3 µM.
`Cc1ccc(S(=O)(=O)O)cc1.N/C(=N\O)N/N=C/c1cc(Br)cc(Br)c1O` displayed an EC50 of 9.5 µM.
Regarding `Cc1ccc(S(=O)(=O)O)cc1.N/C(=N\O)N/N=C/c1nccc2ccccc12`, the EC50 turned out to be 47.7 µM. This EC50 lies about 5-fold higher than the previous one.
In turn, `Cc1ccc(S(=O)(=O)O)cc1.N/C(=N\O)N/N=C/c1cc(O)c(O)c(O)c1` registered an EC50 of 150 µM.
With `Cc1ccc(S(=O)(=O)O)cc1.N/C(=N\O)N/N=C/c1ccccc1O` the figure was 76 µM.
With `Cc1ccc(S(=O)(=O)O)cc1.N/C(=N\O)N/N=C/c1ncccc1O` the figure was 89.9 µM; with `Cc1ccc(S(=O)(=O)O)cc1.N/C(=N\O)N/N=C/c1c2ccccc2c(Cl)c2ccccc12`, 7.12 µM; with `Cc1ccc(S(=O)(=O)O)cc1.N/C(=N\O)N/N=C/c1c(O)cc(O)cc1O`, 18.1 µM.
For the molecule `Cc1ccc(S(=O)(=O)O)cc1.N/C(=N\O)N/N=C/c1cc([N+](=O)[O-])cc([N+](=O)[O-])c1O`, the EC50 was determined as 273 µM.
For `Cc1ccc(S(=O)(=O)O)cc1.N/C(=N\O)N/N=C/c1cc2c(cc1Cl)OCO2`, the EC50 was determined as 9.14 µM.
In turn, `Cc1ccc(S(=O)(=O)O)cc1.N/C(=N\O)N/N=C/c1ccc2c(c1)OCCO2` showed an EC50 of 46.1 µM.
For the molecule `Cc1ccc(S(=O)(=O)O)cc1.Cc1ncc(COP(=O)(O)O)c(/C=N/N=C(/N)NO)c1O`, the EC50 is 40.8 µM.
For `Cc1ccc(S(=O)(=O)O)cc1.N/C(=N\O)N/N=C/c1ccc(O)c(O)c1O`, the EC50 came to 183 µM.
The figure for `C=CCc1cccc(/C=N/N/C(N)=N/O)c1O.Cc1ccc(S(=O)(=O)O)cc1` is 3.42 µM; for `Cc1ccc(S(=O)(=O)O)cc1.N/C(=N\O)N/N=C/c1cc(Cl)cc(Cl)c1O` it is 9.54 µM.

These data come from ChEMBL document CHEMBL1125152, “Design, synthesis, testing, and quantitative structure-activity relationship analysis of substituted salicylaldehyde Schiff bases of 1-amino-3-hydroxyguanidine tosylate as new antiviral agents against coronavirus” (1990).
